High-throughput results deposited in PubChem by several laboratories.
PKD1 kinase inh – blocks activity of human protein kinase D1; PKD1 kinase fluorescence polarization assay; hit rate 0.056% among 200,000; inhibition, % (test concentration not listed); Q15139
ABCB1 block – inhibitors of human ABCB1 transporter, ABCG2 counter-screen; hit rate 0.067% among 190,000; CCRF-Adr cells, JC-1 efflux, flow cytometry; inhibition, % at 6.6 µM; P08183; in the data active means inhibition above about 40%;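 further: 0% = vehicle and 100% = reference inhibitor; higher value means more JC-1 retained so stronger ABCB1 efflux block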
ABCG2 block – human ABCG2 inhibition, ABCB1 as counter-screen; Q9UNQ0; IgMXP3 cells, JC-1 efflux, flow cytometry; inhibition, % at 6.6 µM; hit rate 0.1% among 190,000; AID 1325;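 active means inhibition above 80%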;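 further: 0% = DMSO and 100% = nicardipine control wells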
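Assay system – ABCG2 IgMXP3 and barcoded ABCB1 CCRF-Adr cell mix · Input – 3 million cells/mL in well · Reagent – JC-1 fluorescent substrate · Compound – single test compound dose, 6.6 µM final · Timing – 10 min exposure at 25 °C with rotation, no wash · Detection – flow cytometry of retained JC-1 fluorescence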
Avidin bead fluor – avidin bead compound fluorescence profile. Avidin beads, compound fluorescence 488/530 nm, flow cytometry; stronger effect = higher value. fluorescence (KMESF) at 10 µM. hit rate 0.38% among 220,000. AID 1775; in the data active means fluorescence above about 47
L major viab – Leishmania major promastigote growth inhibition | Leishmania major promastigotes, resazurin fluorescence viability | inhibition, % at 10 µM | hit rate 9% among 200,000 | AID 1063;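 further: promastigotes grown with compound for 44 hours at 28 °C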
GSH bead fluor – GSH bead compound fluorescence profile | hit rate 0.25% among 190,000 | GSH beads flow cytometry, compound fluorescence 488/530 nm; stronger effect = higher value | fluorescence (KMESF) at 10 µM; in the data active means fluorescence above about 89;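 further: glutathione beads carrying GST-tagged Bcl family fusion proteins plus one bare bead set; values are compound well signal with DMSO vehicle wells as background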
* hit, by the source's call; · = no result shown. Many of the other results were omitted from the sample, so hits are more common in it than they were. Unless noted, no stated cut-off is given here; in the data, active means inhibition above about 50%; inactive means the rest.

SMILES | PKD1 kinase inh | ABCB1 block | ABCG2 block | Avidin bead fluor | L major viab | GSH bead fluor
O=C(O)c1ccccc1C(=O)NCc1cccnc1 | 12 | -7 | -6 | 9 | -4 | 12
Cc1noc2ncnc(Oc3cc(Cl)ccc3Cl)c12 | -5 | 0 | 0 | 5 | 30 | 11
CN1CCN(c2ccc(C(=O)c3ccc(Br)cc3)cc2[N+](=O)[O-])CC1 | 8 | 2 | 19 | 11 | 98* | 22
CC(C)(C)c1ccc(S(=O)(=O)N2CCN(CCC#N)CC2)cc1 | -12 | 0 | 0 | 6 | 56* | 26
CCCN(CCC)CCCNC(=O)c1cc2cc3ccc(OC)cc3nc2o1 | -5 | 1 | 28 | 9 | 96* | 33
CC(C)CN(C(=O)CSc1nn(-c2ccc(Cl)cc2)c(=S)s1)C1CCS(=O)(=O)C1 (centres undefined) | 2 | 0 | 5 | 4 | 18 | 8
CCOc1cc(S(=O)(=O)NCc2ccc3c(c2)OCO3)c(C)cc1C | -9 | 0 | 1 | 16 | 6 | 14
O=C(Nc1nnc(CSCc2ccccc2F)s1)c1cccc([N+](=O)[O-])c1 | 3 | 0 | -3 | 0 | 95* | 6
Cc1ccc(S(=O)(=O)N(CC(=O)Nc2cccc(N(C)S(C)(=O)=O)c2)c2ccc(Cl)c(Cl)c2)cc1 | 8 | 0 | 2 | 12 | 67* | 35
CS(=O)(=O)c1ccc2nc(NC(=O)C3=NN(c4ccccc4)C(=O)CC3)sc2c1 | · | · | · | 7 | · | ·
Cc1ccc(Oc2nc(-c3cccnc3)nc3ccccc23)c([N+](=O)[O-])n1 | -1 | 1 | 4 | 12 | 18 | 16
N#CC1=C(SCc2ccccc2)NC(=O)CC1c1ccc(O)cc1 (centres undefined) | -3 | 1 | 2 | 32 | 28 | 48
CCOC(=O)c1cc(-c2ccc(C)cc2)nc2nc(SC)[nH]c(=O)c12 | -11 | 0 | 3 | 8 | 56* | 3
O=C(C1CCCN(Cc2ccccc2)C1)N1CCCCC1 (centres undefined) | -3 | -1 | -7 | 13 | -5 | 21
COc1ccc(-n2c(-c3ccc(Br)cc3)c[n+]3c2SC(C)C3)cc1 (centres undefined) | -5 | 0 | 1 | 25 | 100* | 9
Cc1ccccc1C(=O)NC1CCN(Cc2nnnn2Cc2ccccc2)CC1 | -17 | 1 | 1 | 8 | 8 | 32
CC(NC(=O)C(=O)NCCC1=CCCCC1)c1ccccc1 (centres undefined) | 13 | 0 | -1 | 12 | -4 | 14
O=C(/C=C/c1ccccc1)NC1CC2CCC1C2 (centres undefined) | -18 | 0 | 9 | 17 | 53* | 7
O=C(C[n+]1cc(-c2ccc(Cl)c(Cl)c2)n2c1CCC2)N1c2ccccc2Sc2ccccc21 | 4 | 1 | 2 | 17 | 54* | 18
COc1ccccc1C(=O)Nc1ccc2c(c1)nc(CN1CCCCC1)n2C | 14 | 1 | 6 | 12 | -5 | 19
CN(C)c1ccc(S(=O)(=O)NCC(=O)OCC(=O)Nc2cc(Cl)cc(Cl)c2)cc1[N+](=O)[O-] | -5 | 1 | 26 | 7 | -7 | 18
COC(=O)c1cc2nc(-c3ccccc3)cc(C)n2n1 | -9 | 0 | 3 | 21 | -3 | 22
Cc1ccc(SCc2nc3ncccn3c2Br)cc1 | · | · | · | 75* | · | ·
COc1cccc(/C=N/NC(=O)CSCC(=O)Nc2ccccc2)c1O | 8 | 1 | 6 | 10 | 99* | 38
COc1cc([N+](=O)[O-])cc2sc(NC(=O)c3c(F)cccc3F)nc12 | -2 | 0 | 0 | 11 | -1 | 13
SMILES | PKD1 kinase inh | ABCB1 block | ABCG2 block | Avidin bead fluor | L major viab | GSH bead fluor
Cc1cccc(C)c1NC(=O)CN(C)C(=O)C(c1ccccc1)c1ccccc1 | -7 | 0 | -8 | 11 | 86* | 9
CN1CCN(C(=O)Nc2ccc3c(c2)N(C)C(=O)c2ccccc2S3)CC1 | 5 | -1 | 13 | 9 | 98* | 14
CCN(C(=O)c1cc2c(C)nc3ccccc3c2o1)c1cc(Cl)ccc1OC | · | · | · | 7 | · | ·
CCOC(=O)c1ccc(Oc2nc(NC)nc(Nc3ccccc3)n2)cc1 | -1 | 0 | 3 | 30 | 97* | 16
NC(=O)c1ccc(N=Nc2c(-c3ccccc3)[nH]n(-c3ccccc3)c2=O)cc1 | 1 | 0 | 3 | 63* | -4 | 11
O=C([C@H](Cc1ccc(O)cc1)n1cc(CCO)nn1)N1CCNCC1 | 6 | 1 | 1 | 5 | -7 | 20
COCCCNC(=O)COc1ccc(Br)cc1Cl | -19 | 1 | 18 | 14 | 43 | 7
